# Only some compounds are listed: those with a hit (about 2% of all), similar ones and a draw of the others.
# NR2E3 ag-1: agonists of human nuclear receptor NR2E3; Q9Y5X4; hit rate 0.12% among 320,000; inhibition of corepressor binding, % at 4.78 µM; GST-NR2E3/biotin-RetCOR TR-FRET, 1536-well;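 active = percent inhibition above the cutoff of mean plus 3 SD of all tested compounds, set per screening campaign, cut at about 20% in these data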
# Target sequence (Q9Y5X4 whole entry, looked up): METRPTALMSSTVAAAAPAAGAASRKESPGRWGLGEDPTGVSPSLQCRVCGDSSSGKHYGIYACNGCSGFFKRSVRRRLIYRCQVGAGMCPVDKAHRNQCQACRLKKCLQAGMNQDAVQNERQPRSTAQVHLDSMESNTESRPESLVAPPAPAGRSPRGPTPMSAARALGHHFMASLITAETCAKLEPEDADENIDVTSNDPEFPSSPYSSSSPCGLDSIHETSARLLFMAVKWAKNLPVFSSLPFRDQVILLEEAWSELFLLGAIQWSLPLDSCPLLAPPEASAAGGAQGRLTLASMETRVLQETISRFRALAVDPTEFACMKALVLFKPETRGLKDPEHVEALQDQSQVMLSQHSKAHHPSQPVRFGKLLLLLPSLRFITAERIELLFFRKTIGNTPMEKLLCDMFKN
#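 Material: NR2E3–RetCOR corepressor complex / Amount: 1.35 nM GST-NR2E3 / Medium: Tris pH 7.5 / Compound: single nominal compound dose of 4.8 µM / Incubation: 5 h at 4 °C / Technique: TR-FRET, Eu(K)-anti-GST donor, streptavidin-D2 acceptor, ex 340, em 617/671 nm / Read-out basis: percent loss of FRET ratio relative to control wells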
# NR2E3 ag-2: agonists of human NR2E3 nuclear receptor; CHO-S Gal4-NCOR/VP16-NR2E3 two-hybrid, luciferase; inhibition of corepressor binding, % at 3.98 µM; hit rate 0.35% among 360,000;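 active = inhibition above the mean of all tested compounds plus 3 SD, cut at about 70% in these data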;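 note: higher means lower luciferase signal from less NR2E3 corepressor binding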
# TROY signal inh: blocks TROY-dependent signaling in reporter cells; Q293 LMP1-TROYcd NF-kB luciferase reporter, 4 h; inhibition, % at 10 µM; hit rate 0.98% among 360,000;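 active = compounds whose plate-normalised and pattern-corrected inhibition of the luciferase reporter signal at the single screening dose is 50% or more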
# HIF act: HIF pathway transcriptional activation; U2OS HRE-luciferase reporter, luminescence; normalized: DMSO 0%, desferrioxamine 100%; hit rate 0.32% among 300,000; activation, % at 7.5 µM (by protocol);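 active = mean activation of at least 10% of the iron chelator positive control signal, with at least half of replicates also reaching 10%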
# LMP1 NFkB inh: reduces LMP1-driven NF-kappaB luciferase signal; AID 504558; LMP1-induced NF-kappaB luciferase reporter cells, luminescence; hit rate 0.69% among 350,000; inhibition, % at 12.5 µM; in the data active = inhibition above about 41%
# Hits are given with their value; i = inactive; nt = no result shown.
SMILES,NR2E3 ag-1,NR2E3 ag-2,TROY signal inh,HIF act,LMP1 NFkB inh
COc1ccccc1NC(=O)C(C)OC(=O)/C(=C/c1ccccc1)NC(C)=O (stereo not drawn),i,i,i,i,i
COC(=O)c1ccc(NC(=S)NCCC2=CCCCC2)cc1,i,i,i,i,i
c1ccc(-n2cnc3cc(NCc4cccs4)ccc32)cc1,i,i,83,i,i
O=C(NCCCl)NNc1c(Cl)cc(Cl)cc1Cl,i,i,72,i,i
O=C(Nc1ncc([N+](=O)[O-])s1)c1ccc2c(c1)OCO2,i,i,84,i,55
CSCCOC(=O)C1=C(C)NC(=O)NC1c1ccc2c(c1)OCO2 (stereo not drawn),nt,i,i,i,i
CN1CCN(c2ccc(NC(=O)c3cc4ccccc4o3)cc2)CC1,i,i,i,i,i
COc1ccc(Cn2c(=O)c3[nH]cnc3n(-c3ccccc3C)c2=O)cc1,i,i,i,i,i
O=C(NC(=S)Nc1ccccn1)c1cccc([N+](=O)[O-])c1,i,i,i,709,i
O=C(NCCc1cccc(Cl)c1)c1ccc(OC2CCN(Cc3ccccn3)CC2)cc1,nt,i,73.3,i,nt
Cc1sc2cc3c(c(C(=O)c4ccccc4)[n+]2c1C)-c1cccc2cccc-3c12,i,nt,nt,11,nt
CN(C)CCCNS(=O)(=O)c1ccc(-n2nnc3ccccc32)c([N+](=O)[O-])c1,i,i,i,i,i
CCc1nnc(NC(=O)CCC(=O)Nc2ccc(Cl)cc2)s1,i,i,i,i,i
COc1ccc(/C=N/NC(=S)Nc2ccccc2[N+](=O)[O-])cc1O,i,i,86,i,i
O=[N+]([O-])c1ccc(N/N=C/c2sc(N3CCOCC3)nc2-c2ccccc2)c(S(=O)(=O)Nc2ccccc2Cl)c1,nt,i,i,nt,i
Cc1ccc(S(=O)(=O)N(C)C[C@@H]2Oc3ccc(NS(C)(=O)=O)cc3CC(=O)N([C@H](C)CO)C[C@@H]2C)cc1,nt,i,i,nt,i
Cc1ccc(SC2=C(Sc3ccc(C)cc3)C(=O)c3ccccc3C2=O)cc1,i,i,60,i,i
COc1cc(/C=C(\C(=O)O)c2ccc(S(=O)(=O)N3CCCC3)s2)ccc1OCCC(C)C,nt,i,i,nt,i
COc1ccc(C(=O)Nn2c(SCc3ccc([N+](=O)[O-])cc3)nc3ccccc3c2=O)cc1,i,i,76.1,i,i
COc1ccc(NC(=O)COC(=O)Cc2cccs2)cc1Cl,nt,i,i,nt,i
Cc1cccc(Nc2nc3c(S(=O)(=O)c4ccccc4)nnn3c3ccccc23)c1,i,i,53,i,i
CN1C=CC(=C2C(=O)c3ccccc3C2=O)C=C1,nt,nt,nt,i,nt
COC(=O)c1cc(=O)nc(NNC(C)=O)s1,nt,i,i,nt,nt
CCCN1CCC(=O)N([C@H](CSc2ccc(C)cc2)c2ccccc2)CC1,i,i,50.1,i,i
COc1ccc(NC2CCCN(C(=O)c3cccc(C)n3)C2)cc1OC (stereo not drawn),i,i,i,i,i
SMILES,NR2E3 ag-1,NR2E3 ag-2,TROY signal inh,HIF act,LMP1 NFkB inh
CC(=O)Nc1ccc(-c2ccnc3c2CC(C(=O)NCCC(F)(F)F)O3)cc1 (stereo not drawn),nt,i,i,nt,nt
Cc1nn(-c2ccccc2Cl)c(Cl)c1/C=N/Nc1cccc(C(=O)O)c1,i,i,i,i,69.1
Cc1ccccc1CN1CCN(S(C)(=O)=O)CC1,i,i,i,i,i
COc1ccc(C(=O)C(CN2CCOCC2)c2ccccc2)cc1F (stereo not drawn),nt,i,i,i,74
Cc1ccc(NC(=O)N2CCCc3ccccc32)cc1C,i,i,65,i,i
CN1CCN(c2ccc(S(=O)(=O)N3CCCCC3)cc2NC(=O)COc2cccc(Cl)c2)CC1,i,i,i,i,i
Cc1nn(-c2ccccc2)nc1C(=O)Nc1nnc(C(F)(F)F)s1,i,i,52.1,i,i
CC1(c2nnnn2-c2ccc3c(c2)OCCO3)CCC(=O)N1CCCN1CCOCC1 (stereo not drawn),nt,i,i,nt,nt
COc1ccc(C(O)c2ncc(-c3ccccc3)[nH]2)c(OC)c1 (stereo not drawn),nt,i,i,nt,nt
CC(C)C[C@H]1CNC(=S)N1CC1CCCN1C[C@H](CC(C)C)N1C[C@H](CC(C)C)N(CCc2ccccc2)C1=S (stereo partly drawn),nt,i,i,nt,i
CC1(C)CC(=O)C2=C(C1)NC1=C(C(=O)c3ccccc31)C2c1ccc(Cl)cc1 (stereo not drawn),i,i,92.7,i,i
O=C(CN1CCN(S(=O)(=O)c2ccc(F)cc2)CC1)Nc1cccc(C(F)(F)F)c1,i,i,i,i,74
CC(C)Cc1ccc(CN2CCCC(NC(=O)CCN3CCOCC3)C2)cc1 (stereo not drawn),nt,i,i,i,i
Cc1ccc(C)c(S(=O)(=O)Nc2ccc(C(=O)NCCCN3CCOCC3)cc2)c1,i,i,i,i,i
CCOc1cc(/C=N/Nc2cccc(C(=O)O)c2)ccc1OC(=O)c1ccccc1,nt,i,i,i,59.4
CCCCc1nnc(NC(=O)c2ccc3[nH]c(=O)c(=O)[nH]c3c2)s1,i,i,i,197,i
CC1CCC(NC(=O)c2cc3c(s2)CS(=O)(=O)C3)CC1 (stereo not drawn),nt,i,i,nt,i
CCCCN1C(=O)/C(=C/C=C2\Oc3ccccc3N2CC)SC1=S,nt,i,i,i,i
Oc1cccc(-c2nc3ccccc3s2)c1,i,i,i,i,i
CC(C)c1nnc(NC(=O)CCS(=O)(=O)Cc2ccccc2)s1,i,i,i,i,i
COc1ccc(N2CCN(C(=O)c3ccc(CNS(=O)(=O)c4ccc(C)cc4)cc3)CC2)cc1,i,i,i,i,i
Cn1cnc([N+](=O)[O-])c1S(=O)(=O)c1cccc(Cl)c1,i,i,63.9,i,i
NNC(=O)c1[nH]c2ccc(Br)cc2c1-c1ccccc1,i,i,i,i,i
Cc1oc(-c2ccc(Cl)cc2)nc1CN1CCCC(C(=O)NC2CC2)C1 (stereo not drawn),i,i,i,i,i
COc1cccc(/C=N/NC(=O)CSCC(=O)Nc2ccccc2)c1O,i,i,i,17,47
SMILES,NR2E3 ag-1,NR2E3 ag-2,TROY signal inh,HIF act,LMP1 NFkB inh
O=C(Nc1ccccc1)C1=C[C@@H](C2CCCCC2)C[C@@H](OCc2ccc(CO)cc2)O1,i,i,73.0,i,i
Cc1cnc(NC(=O)c2ccc3c(c2)OCCO3)s1,i,i,85,nt,79
O=C(Nc1ccccn1)c1ccc(-c2ccccc2)cc1,i,i,54,i,47
Cc1cccc(NC(=O)CSCC(=O)NNC(=O)c2ccoc2C)c1,i,i,i,i,i
COc1ccccc1N(CC(=O)NC1CCCCC1)S(C)(=O)=O,i,i,i,93.6,i
Cc1cc(C(=O)N/N=C/c2sc(N3CCOCC3)nc2-c2ccccc2)c(C)o1,i,i,i,i,41.5
CCc1sc(C(=O)Nc2ncccc2O)cc1C,nt,i,i,i,52
Cc1cccc(S(=O)(=O)N(C)C[C@H]2OCc3cn(nn3)CCCC(=O)N([C@H](C)CO)C[C@@H]2C)c1,nt,i,i,nt,i
COc1ccccc1N(CC(=O)NC1CCCCC1)S(=O)(=O)c1ccccc1,i,i,i,i,i
